Measured values taken from ChEMBL document CHEMBL1145162, “6-aryl-8H-indeno[1,2-d]thiazol-2-ylamines: A1 adenosine receptor agonist allosteric enhancers having improved potency” (J Med Chem, 2005).

How the values were obtained:
[1] = biological target: T1, Adenosine receptor A1 (Homo sapiens) (UniProt P30542); assay: (§1) In vitro allosteric enhancer (AE) activity for adenosine A1 receptor at 50 uM
T1 sequence (whole entry): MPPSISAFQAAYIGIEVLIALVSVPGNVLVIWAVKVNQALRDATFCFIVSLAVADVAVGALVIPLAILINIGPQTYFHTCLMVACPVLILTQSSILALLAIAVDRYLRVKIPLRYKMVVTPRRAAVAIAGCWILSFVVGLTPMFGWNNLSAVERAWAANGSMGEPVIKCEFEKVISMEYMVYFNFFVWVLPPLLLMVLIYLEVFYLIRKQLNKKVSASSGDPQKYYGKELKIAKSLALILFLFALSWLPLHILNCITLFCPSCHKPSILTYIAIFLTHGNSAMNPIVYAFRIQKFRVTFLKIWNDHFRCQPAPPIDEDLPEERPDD
Procedure, shortened: (§2)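 Single-point screen on membranes from CHO-K1 cells stably expressing hA1AR. Candidate enhancer was added at 50 μM final for 5 min. Dissociation was then started with 8-cyclopentyltheophylline plus GTPγS and run 10 min. Score = % specific agonist binding remaining; two to three assays, each in triplicate.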

Adenosine receptor A1 = biological target: T2, Adenosine receptor A1 (Homo sapiens, UniProt P30542); assay: Antagonist activity against adenosine A1 receptor; assay type: functional; set-up: concentration or dose not given beside the values
T2 sequence (P30542 whole entry): T1 sequence (whole entry)
Procedure, shortened: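 Equilibrium binding on CHO-K1 hA1AR membranes (15 μg) in 10 mM HEPES pH 7.4, 1 mM EDTA, 1 U/mL adenosine deaminase, 4 nM [3H]CPX. Mixed with an equal volume of 200 μM enhancer in HEPES–10% DMSO; 200 μM NECA for nonspecific binding. Incubated 3 h at room temperature, then filtered.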

[2] = biological target: T1, Adenosine receptor A1 (Homo sapiens); assay: Inhibition of human adenosine receptor A1 at 10 uM
Procedure, shortened: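 CHO-K1 hA1AR membranes at 0.5 mg/mL in 10 mM HEPES pH 7.4 with 1 mM EDTA, 1 U/mL adenosine deaminase, 5 mM MgCl2 and 2 nM [3H]CPX. Mixed 1:1 with buffer containing 20 μM enhancer. Equilibrium 3 h at room temperature; 100 μM NECA defined nonspecific binding. Inhibition expressed relative to control specific binding; duplicate assays.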

[3] = biological target: T3, Adenosine receptor A1 (Rattus norvegicus) (UniProt P25099); assay: Allosteric enhancer (AE) activity against rat adenosine A1 receptor
T3 sequence (whole entry): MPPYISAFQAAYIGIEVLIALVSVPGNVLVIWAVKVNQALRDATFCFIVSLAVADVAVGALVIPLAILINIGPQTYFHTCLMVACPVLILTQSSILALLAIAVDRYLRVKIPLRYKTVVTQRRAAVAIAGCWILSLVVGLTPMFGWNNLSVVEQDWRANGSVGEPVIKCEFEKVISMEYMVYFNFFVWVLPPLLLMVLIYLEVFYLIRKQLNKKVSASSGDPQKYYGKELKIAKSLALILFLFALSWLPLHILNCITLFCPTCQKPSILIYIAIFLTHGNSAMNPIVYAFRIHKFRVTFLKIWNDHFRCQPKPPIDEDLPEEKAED

[4] = biological target: T4, Adenosine receptor A3 (Homo sapiens) (UniProt P0DMS8); assay: In vitro allosteric enhancer (AE) activity for adenosine A3 receptor at 50 uM
T4 sequence (whole entry): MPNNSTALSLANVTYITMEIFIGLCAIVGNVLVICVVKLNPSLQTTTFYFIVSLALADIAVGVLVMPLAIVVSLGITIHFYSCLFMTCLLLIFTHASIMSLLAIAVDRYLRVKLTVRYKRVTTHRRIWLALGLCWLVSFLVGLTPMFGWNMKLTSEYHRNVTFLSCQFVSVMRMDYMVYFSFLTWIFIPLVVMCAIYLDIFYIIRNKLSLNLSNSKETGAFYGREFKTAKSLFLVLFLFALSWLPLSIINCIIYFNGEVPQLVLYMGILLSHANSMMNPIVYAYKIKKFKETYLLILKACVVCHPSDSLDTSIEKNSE

[5] = biological target: Adenosine receptor A2a (Homo sapiens) (UniProt P29274); assay: In vitro allosteric enhancer (AE) activity for adenosine A2A receptor at 50 uM
Chain of Adenosine receptor A2a (Homo sapiens) (P29274 whole entry): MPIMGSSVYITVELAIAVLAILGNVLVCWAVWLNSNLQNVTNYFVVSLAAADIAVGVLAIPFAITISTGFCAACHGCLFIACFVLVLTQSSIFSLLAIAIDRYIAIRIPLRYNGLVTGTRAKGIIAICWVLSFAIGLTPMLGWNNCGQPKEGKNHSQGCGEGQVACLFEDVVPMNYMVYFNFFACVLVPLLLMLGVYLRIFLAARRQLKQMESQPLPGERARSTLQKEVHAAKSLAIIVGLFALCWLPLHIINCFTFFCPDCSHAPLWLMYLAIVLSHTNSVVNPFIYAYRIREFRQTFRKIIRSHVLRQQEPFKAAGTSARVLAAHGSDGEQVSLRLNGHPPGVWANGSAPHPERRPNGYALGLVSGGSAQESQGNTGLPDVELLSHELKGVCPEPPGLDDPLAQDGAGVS

[6] = biological target: T1, Adenosine receptor A1 (Homo sapiens); assay: Allosteric enhancer (AE) activity against human adenosine A1 receptor at 50 uM; procedure, shortened: as §2
[7] = biological target: T4, Adenosine receptor A3 (Homo sapiens); assay: Inhibition of human adenosine receptor A3 at 10 uM
[8] = biological target: T1, Adenosine receptor A1 (Homo sapiens); assay: In vitro allosteric enhancer (AE) activity for adenosine A1 receptor maximal score from curve fitting
[9] = biological target: T3, Adenosine receptor A1 (Rattus norvegicus); assay: Allosteric enhancer (AE) activity against rat adenosine A1 receptor at 50 uM
[10] = biological target: T1, Adenosine receptor A1 (Homo sapiens); assay: as §1; procedure, shortened: as §2; remark: listed apart in the source
[11] = biological target: T1, Adenosine receptor A1 (Homo sapiens); assay: as §1; procedure, shortened: as §2; remark: listed apart in the source

| Compound | Alloste ic enhan er (AE) [1] [%] | Inhibition (Adenosine receptor A1) [%] | inhibition [2] [%] | Alloste ic enhan er (AE) [3] [%] | Alloste ic enhan er (AE) [4] [%] | Alloste ic enhan er (AE) [5] [%] | Alloste ic enhan er (AE) [6] [%] | inhibition [7] [%] | Allosteric enhancer (AE) [8] [%] | Alloste ic enhan er (AE) [9] [%] | Alloste ic enhan er (AE) [10] [%] | Alloste ic enhan er (AE) [11] [%] |
| --- | --- | --- | --- | --- | --- | --- | --- | --- | --- | --- | --- | --- |
| Nc1nc2c(s1)Cc1cc(-c3ccc4c(c3)OCO4)ccc1-2 | 82 | 11.6 | 10.5 | 48.8 | 2.9 | 0 | 90.7 | 22.5 | 91 | – | – | – |
| COc1ccc(-c2ccc3c(c2)Cc2sc(N)nc2-3)cc1OC | 82 | 19.2 | 18.8 | – | 10.1 | 0.2 | 83.9 | 45 | 82.7 | 39.1 | – | – |
| COc1ccc(-c2ccc3c(c2)Cc2sc(N)nc2-3)cc1 | 87 | 13.3 | 25.2 | 32.3 | 18 | 0 | 72 | 37.6 | – | – | 90.2 | – |
| CN(C)c1ccc(-c2ccc3c(c2)Cc2sc(N)nc2-3)cc1 | 81 | 12.5 | 23.1 | 31.7 | 24.8 | 3.4 | 67.9 | 38.6 | – | – | – | 81.8 |
